From ChEMBL document CHEMBL3102844, “Synthesis and evaluation of Strychnos alkaloids as MDR reversal agents for cancer cell eradication” (Bioorg Med Chem, 2014)
pIC50, pKd: −log10 of the molar value. Active and inactive are the calls of the source. No cut-off for these calls is given here.

Legend:
[1] = biological target: T1, ATP-dependent translocase ABCB1 (Homo sapiens, UniProt P08183); test: Inhibition of human MDR1 overexpressed in human KB cells assessed as potentiation of vincristine-induced cytotoxicity at 3 uM incubated for 1 hr prior to vincristine challenge measured after 4 days by MTT assay relative to verapamil; assay type: cell-based; conditions: 96 h
[2] = biological target: T1, ATP-dependent translocase ABCB1; test: Inhibition of human MDR1 overexpressed in human KB cells assessed as potentiation of vincristine-induced cytotoxicity at 1 uM incubated for 1 hr prior to vincristine challenge measured after 4 days by MTT assay relative to verapamil; assay type: cell-based; conditions: 96 h
[3] = biological target: T1, ATP-dependent translocase ABCB1; test: Inhibition of p-glycoprotein (unknown origin) overexpressed in human KBV20C cells assessed as potentiation of vincristine-induced cytotoxicity at 3 uM incubated for 1 hr prior to vincristine challenge measured after 4 days by MTT assay; assay type: cell-based; conditions: 96 h
[4] = biological target: T1, ATP-dependent translocase ABCB1; test: Inhibition of p-glycoprotein (unknown origin) overexpressed in human KBV20C cells assessed as potentiation of vincristine-induced cytotoxicity at 1 uM incubated for 1 hr prior to vincristine challenge measured after 4 days by MTT assay; assay type: cell-based; conditions: 96 h
KBV20C = test: (§1) Cytotoxicity against human KBV20C cells overexpressing pgp assessed as reduction in cell viability after 4 days by MTT assay; assay type: functional, cell-based
How it was run: (§2)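 KB-MDR (1000 cells/well) or KB-V20C (2000 cells/well) Pgp-overexpressing KB lines in RPMI1640 with 10% FBS; cultured 4 days with serial concentrations of test compound. Viability read by MTT endpoint absorbance. IC50 obtained by fitting a sigmoid Emax model to viability versus concentration; duplicates from three independent experiments.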

KB = test: Cytotoxicity against human KB cells overexpressing human MDR1 assessed as reduction in cell viability after 4 days by MTT assay; assay type: functional, cell-based; how it was run: as §2
Homo sapiens [5] = species: Homo sapiens; test: Induction of human recombinant p-glycoprotein ATPase activity using ATP as substrate at 0.3 to 1 mM after 40 mins by luciferase-mediated Pgp-Glo assay
How it was run: (§3)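 Reaction started with ATP (5 mM final), 40 min at 37 °C, stopped with ATP detection reagent; residual ATP read by luciferase luminescence. Luminescence difference gives effect on ATPase activity. Triplicates in two independent experiments.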

[6] = Binding affinity to p-glycoprotein (unknown origin) by intrinsic tryptophan fluorescence quenching assay; set-up: species or system Homo sapiens
Homo sapiens [7] = species: Homo sapiens; test: Inhibition of human recombinant p-glycoprotein ATPase activity using ATP as substrate at 0.3 to 1 mM after 40 mins by luciferase-mediated Pgp-Glo assay; how it was run: as §3
[8] = biological target: T1, ATP-dependent translocase ABCB1; test: Inhibition of human MDR1 overexpressed in human KB cells assessed as potentiation of doxorubicin-induced cytotoxicity at 1 uM incubated for 1 hr prior to […] measured after 4 days by MTT assay relative to verapamil; assay type: cell-based; conditions: 96 h
[9] = biological target: T1, ATP-dependent translocase ABCB1; test: Inhibition of human MDR1 overexpressed in human KB cells assessed as potentiation of vincristine-induced cytotoxicity at 0.28 uM incubated for 1 hr prior to vincristine challenge measured after 4 days by MTT assay relative to verapamil; assay type: cell-based; conditions: 96 h
[10] = biological target: T1, ATP-dependent translocase ABCB1; test: Inhibition of human MDR1 overexpressed in human KB cells assessed as potentiation of vincristine-induced cytotoxicity at 0.14 uM incubated for 1 hr prior to vincristine challenge measured after 4 days by MTT assay relative to verapamil; assay type: cell-based; conditions: 96 h
[11] = biological target: T1, ATP-dependent translocase ABCB1; test: Inhibition of human MDR1 overexpressed in human KB cells assessed as potentiation of vincristine-induced cytotoxicity at 0.07 uM incubated for 1 hr prior to vincristine challenge measured after 4 days by MTT assay relative to verapamil; assay type: cell-based; conditions: 96 h
[12] = biological target: T1, ATP-dependent translocase ABCB1; test: Inhibition of p-glycoprotein (unknown origin) overexpressed in human KBV20C cells assessed as potentiation of vincristine-induced cytotoxicity at 0.28 uM incubated for 1 hr prior to vincristine challenge measured after 4 days by MTT assay; assay type: cell-based; conditions: 96 h
How it was run: (§4)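 Pgp-overexpressing KB-MDR or KB-V20C cells, 1000–2000 cells/well in RPMI1640 with 10% FBS, pretreated 1 h with modulator at final 0.07–3.0 µM, then exposed to serial dilutions of vincristine or doxorubicin for four days. […] Viability read by MTT. Cytotoxic-drug IC50 obtained by sigmoid Emax fit; duplicates, three independent experiments.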

[13] = biological target: T1, ATP-dependent translocase ABCB1; test: Inhibition of p-glycoprotein (unknown origin) overexpressed in human KBV20C cells assessed as potentiation of vincristine-induced cytotoxicity at 0.14 uM incubated for 1 hr prior to vincristine challenge measured after 4 days by MTT assay; assay type: cell-based; conditions: 96 h; how it was run: as §4
[14] = biological target: T1, ATP-dependent translocase ABCB1; test: Inhibition of p-glycoprotein (unknown origin) overexpressed in human KBV20C cells assessed as potentiation of vincristine-induced cytotoxicity at 0.07 uM incubated for 1 hr prior to vincristine challenge measured after 4 days by MTT assay; assay type: cell-based; conditions: 96 h; how it was run: as §4
[15] = as §1; assay type: functional, cell-based; conditions: 96 h; how it was run: as §2

T1 sequence (P08183 whole entry): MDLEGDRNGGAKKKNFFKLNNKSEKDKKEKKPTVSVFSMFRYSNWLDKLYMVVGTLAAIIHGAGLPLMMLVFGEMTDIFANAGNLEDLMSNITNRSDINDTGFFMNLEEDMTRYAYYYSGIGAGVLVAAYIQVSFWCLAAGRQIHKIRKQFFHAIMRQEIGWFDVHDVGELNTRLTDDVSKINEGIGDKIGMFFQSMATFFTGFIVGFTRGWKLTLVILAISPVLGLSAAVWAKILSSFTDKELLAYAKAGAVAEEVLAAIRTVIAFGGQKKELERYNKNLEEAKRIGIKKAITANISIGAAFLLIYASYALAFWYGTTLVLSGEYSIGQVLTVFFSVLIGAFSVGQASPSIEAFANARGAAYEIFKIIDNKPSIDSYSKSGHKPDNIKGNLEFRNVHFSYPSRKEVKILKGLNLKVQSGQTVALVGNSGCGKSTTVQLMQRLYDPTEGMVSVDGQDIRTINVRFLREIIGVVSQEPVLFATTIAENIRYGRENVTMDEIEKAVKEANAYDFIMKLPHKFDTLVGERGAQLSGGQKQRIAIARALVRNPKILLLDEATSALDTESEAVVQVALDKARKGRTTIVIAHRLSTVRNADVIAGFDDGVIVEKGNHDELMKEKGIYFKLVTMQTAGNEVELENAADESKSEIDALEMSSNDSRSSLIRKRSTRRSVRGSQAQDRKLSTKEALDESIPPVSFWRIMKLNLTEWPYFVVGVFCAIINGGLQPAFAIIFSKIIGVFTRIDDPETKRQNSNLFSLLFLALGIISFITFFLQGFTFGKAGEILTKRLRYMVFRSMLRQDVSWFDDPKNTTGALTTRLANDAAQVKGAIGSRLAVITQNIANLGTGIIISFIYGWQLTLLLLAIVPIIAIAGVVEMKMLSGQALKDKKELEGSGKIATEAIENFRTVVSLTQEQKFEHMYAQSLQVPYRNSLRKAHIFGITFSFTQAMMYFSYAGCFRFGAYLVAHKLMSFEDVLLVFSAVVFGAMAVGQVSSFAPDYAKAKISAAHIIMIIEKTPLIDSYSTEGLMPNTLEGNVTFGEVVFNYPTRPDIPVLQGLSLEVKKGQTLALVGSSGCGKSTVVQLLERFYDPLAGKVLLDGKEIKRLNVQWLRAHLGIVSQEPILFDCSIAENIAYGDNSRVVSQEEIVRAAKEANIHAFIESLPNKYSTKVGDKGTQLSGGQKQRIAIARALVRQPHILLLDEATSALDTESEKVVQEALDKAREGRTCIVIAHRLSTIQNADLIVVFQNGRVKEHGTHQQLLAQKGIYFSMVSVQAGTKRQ

Row | Compound | fold change (FC) [1] | fold change (FC) [2] | fold change (FC) [3] | fold change (FC) [4] | Activity (KBV20C) | Activity (KB) | Activity (Homo sapiens [5]) | pKd [6] | inhibition (Homo sapiens [7]) | fold change (FC) [8] | fold change (FC) [9] | fold change (FC) [10] | fold change (FC) [11] | fold change (FC) [12] | fold change (FC) [13] | fold change (FC) [14] | pIC50 [15]
1 | CC[C@@H]1CN2CC[C@]34c5ccccc5-n5c3c(cc(C(=O)OC)c5=O)[C@H]1C[C@H]24 [LEUCONICINE B] | 6.8 | 3.8 | 0.3 | 0.2 | Dose-dependent effect | Dose-dependent effect | Active | 4.86 |  |  |  |  |  |  |  |  | 
2 | CC[C@@H]1CN2CC[C@]34C(=C(C(=O)OC)[C@H]1C[C@H]23)Nc1ccccc14 | 3.8 | 2.5 | 0.2 | 0.1 | Dose-dependent effect | Dose-dependent effect |  | 4.04 | Active |  |  |  |  |  |  |  | 
3 | C/C=C1\CN2CC[C@]34c5ccccc5-n5c3c(cc(C(=O)OC)c5=O)[C@H]1C[C@H]24 | 3.8 | 2.1 | 0.3 | 0.2 | Dose-dependent effect | Dose-dependent effect | Active | 4.79 |  |  |  |  |  |  |  |  | 
4 | C/C=C1\CN2CC[C@]34C(=C(C=O)[C@H]1C[C@H]23)Nc1ccccc14 | 2.1 | 2.1 | 0.3 | 0.2 | Dose-dependent effect | Dose-dependent effect | Active | 4.09 |  |  |  |  |  |  |  |  | 
5 | CC[C@@H]1CN2CC[C@]34c5ccccc5-n5c3c(cc(C(N)=O)c5=O)[C@H]1C[C@H]24 [LEUCONICINE A] | 5 | 3.8 | 0.6 | 0.3 | Dose-dependent effect | Dose-dependent effect |  | 4.85 |  |  |  |  |  |  |  |  | 
6 | C/C=C1\CN2CC[C@]34C(=C(C(=O)OC)[C@H]1C[C@H]23)Nc1ccccc14 | 3.8 | 2.5 | 0.4 | 0.2 | Dose-dependent effect | Dose-dependent effect | Active | 4.00 |  |  |  |  |  |  |  |  | 
7 | CC[C@@H]1CN2CC[C@]34c5ccccc5-n5c3c(cc(C(=O)NCc3cc(OC)c(OC)c(OC)c3)c5=O)[C@H]1C[C@H]24 |  | 93.8 |  |  | Dose-dependent effect | Dose-dependent effect |  | 5.35 | Active | 20 | 3.8 | 2.5 | 2.1 | 1.5 | 1 | 0.6 | 6.42
